# Bioassay records as filed in PubChem BioAssay.
# Most compounds without a hit are left out; they make up all but 3.2% or so of the library.
# DAGLB inhibitor: blocks human DAGLB lipase activity. Q8NCG7. HEK293T DAGLB membrane lysate, EnzChek fluorogenic substrate. inhibition, % at 5.17 µM. 340,000 compounds, 0.059% hits. AID 504411; in the data active = inhibition above about 34%;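 note: 0% = enzyme with vehicle and 100% = wells lacking enzyme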
# mABHD4 FP: ABHD4 (mouse) inhibition, primary FP screen. AID 720543. 370,000 compounds, 0.54% hits. Q8VD66. purified mABHD4, FP-Rh probe fluorescence polarization. inhibition, % at 8.92 µM;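 active = inhibition exceeding the mean over every tested compound plus 3 SD, cut at about 30% in these data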;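 note: 0% = plate median of compound wells and 100% = S159A mutant with DMSO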
#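 Material: mouse ABHD4 enzyme, wild type; Benchmarks: S159A mutant high control, sample median low control; Buffer or medium: HEPES pH 7.0, NaCl, Pluronic buffer; Signal: fluorescence polarization; Read-out: percent inhibition of probe binding, normalized to plate controls; Timing: pre-incubation 45 min, probe exposure 60 min, at 25 °C; Dosing: 8.92 µM, single dose.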
# HTRA1 inhibitor: blocks human HTRA1 serine peptidase. recombinant HTRA1, FP-rhodamine activity-based probe, fluorescence polarization. inhibition, % at 5.96 µM. 340,000 compounds, 0.5% hits; in the data active = inhibition above about 36%;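 note: 0% = enzyme with DMSO and 100% = wells lacking enzyme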
# Target sequence (Q92743 whole entry, looked up): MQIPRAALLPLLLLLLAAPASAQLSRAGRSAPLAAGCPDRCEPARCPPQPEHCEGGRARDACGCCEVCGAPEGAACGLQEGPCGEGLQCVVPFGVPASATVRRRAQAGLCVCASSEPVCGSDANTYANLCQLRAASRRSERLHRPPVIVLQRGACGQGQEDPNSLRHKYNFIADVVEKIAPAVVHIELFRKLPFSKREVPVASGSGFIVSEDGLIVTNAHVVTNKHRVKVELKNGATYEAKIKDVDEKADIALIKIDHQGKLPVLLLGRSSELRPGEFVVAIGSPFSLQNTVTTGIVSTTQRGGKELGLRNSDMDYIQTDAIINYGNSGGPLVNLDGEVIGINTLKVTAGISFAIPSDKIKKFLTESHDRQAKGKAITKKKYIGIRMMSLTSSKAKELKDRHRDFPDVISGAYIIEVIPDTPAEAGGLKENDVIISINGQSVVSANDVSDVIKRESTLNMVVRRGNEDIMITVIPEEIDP
# rCAG binder: binds r(CAG) RNA repeats; inhibition, % at 3 µM; 370,000 compounds, 1.3% hits; AID 651821; r(CAG) RNA repeat, TO-PRO-1 dye displacement fluorescence;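 active = inhibition above the plate cutoff, the mean of all test compounds on that plate plus 3 SD, cut at about 35% in these data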;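 note: 0% = DMSO alone and 100% = 100 µM mitoxantrone as full dye displacement; higher means more dye released from RNA so lower well fluorescence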
# PRMT1 FP inh: PRMT1 (human) inhibition, primary screen. 370,000 compounds, 1.3% hits. Q99873. AID 652257. inhibition, % at 2.79 µM. recombinant PRMT1, activity-based probe fluorescence polarization;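 active = inhibition above about 21% made by adding two undisclosed values, limit read from the data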
# LEDGF integ inh: blocks HIV-1 LEDGF/p75-dependent DNA integration; 370,000 compounds, 0.64% hits; TR-FRET IN-LEDGF/p75 DNA integration, Eu/Cy5; AID 743269; inhibition, % at 3.7 µM;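 active = inhibition above the screen-wide mean plus 3 SD, cut at about 13% in these data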;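 note: signal is the Cy5 over europium emission ratio at 671 and 618 nm; 0% = plate median of compound wells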
# PRMT1 inh conf: PRMT1 (human) inhibition, FP confirmation | shares compounds with PRMT1 FP inh | recombinant His-PRMT1, activity-based probe fluorescence polarization | inhibition, % at 2.79 µM | 3,300 compounds, 42% hits | AID 687036;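 active = mean inhibition across replicates above the hit cutoff derived for the earlier primary screen, cut at about 22% in these data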
# An asterisk follows results filed as active; . = no result given.
SMILES,DAGLB inhibitor,mABHD4 FP,HTRA1 inhibitor,rCAG binder,PRMT1 FP inh,LEDGF integ inh,PRMT1 inh conf
Cc1cccc(-n2c(C)c(-c3ccccc3)[nH]c2=S)c1,-0.4,5.1,-0.6,2.9,34.2*,-4.3,15.8
CCCc1nc2ccc([N+](=O)[O-])cc2[nH]1,1.6,0.1,-3.7,-0.2,0.7,-4.1,.
CCCOc1ccccc1NC(=O)/C=C/C(N)=O,-1.6,6.9,1.5,0.2,58.9*,-4.5,35.7*
COc1cccc(NC(=O)C2CC(=O)n3cnnc3S2)c1 (configuration not stated),-0.8,1.0,-3.7,8.2,78.8*,-5.6,61.1*
CCN(c1ccccc1)S(=O)(=O)c1nnc(NC(=O)c2ccco2)s1,3.9,2.1,1.5,18.2,8.7,-1.3,.
O=C(NCCc1ccccc1)c1cc(-c2ccco2)on1,-6.1,-57.6,-7.3,11.3,11.1,6.1,.
CCOc1ccc(N2C(=O)CC(NCC#N)C2=O)cc1 (configuration not stated),-1.2,4.0,0.3,-1.0,33.1*,1.2,45.7*
N#C/C(=C/c1ccc(N2CCOCC2)o1)c1nc2ccccc2[nH]1,-34.2,14.7,1.2,-29.2,37.9*,0.5,-55.1
COc1cc(NC(=O)Cc2cccs2)ccc1-n1cnnn1,-0.8,-6.1,-0.4,-0.5,4.2,1.2,.
Cc1ccc2c(c1)c1c3n2CCN(C(=O)C2CC2)C3CCC1 (configuration not stated),-4.7,6.7,5.1,8.3,0.5,3.0,.
CCOC(=O)c1ccc(NC(=S)N2CCSC2c2ccc(Br)cc2)cc1 (configuration not stated),-2.9,-2.6,-23.2,2.7,82.5*,-1.1,5.1
CCN(CC)C(=O)/C=C/c1ccccc1,-2.3,-15.2,2.7,10.8,5.6,0.8,.
COc1ccc(CC(=O)N/N=C/c2cccnc2)cc1OC,-2.9,-3.3,3.5,-6.0,0.9,-2.9,.
Cc1cccc(NC(=O)c2ccc(S(=O)(=O)N3CCN(C)CC3)cc2)c1C,0.3,-0.8,8.9,3.8,-4.4,3.8,.
O=C(O)C1CSC(c2coc3ccccc3c2=O)N1 (configuration not stated),0.6,4.9,-9.0,8.2,51.1*,-4.2,35.2*
CC(/C=C/c1ccc(C)o1)=C\C(=O)O,0.9,1.8,-0.7,0.2,29.7*,5.0,11.7
CCOc1ccc2nc(Cl)c(C3CC(c4ccco4)=NN3S(=O)(=O)c3ccccc3)cc2c1 (configuration not stated),13.1,-20.3,-42.8,30.8,31.7*,3.4,-0.3
O=[N+]([O-])c1cccc(NN=Nc2ccccc2)c1,-4.9,7.1,4.1,2.7,3.8,-1.2,.
O=C(COc1ccccc1)Nc1ccc(S(=O)(=O)Nc2ccccn2)cc1,-1.0,-8.7,0.1,7.5,31.5*,-2.5,12.8
COc1ccc(C(=O)N=C2SC3CS(=O)(=O)CC3N2Cc2ccccc2)cc1OC (configuration not stated),-0.5,-9.2,0.3,2.7,-0.1,-1.4,.
COC(=O)c1nc(NNC(=O)c2ccccc2)sc1-c1ccccc1,2.5,-3.2,8.8,11.5,42.9*,0.0,5.3
CC(C)(C)OC(=O)NCCCCCc1nnc(SCc2cccc(F)c2)o1,-4.1,-2.6,-2.7,-12.1,-2.8,1.1,.
CN(C(=O)c1cccc(NC(=O)Cc2ccc(NC(=O)C3CCCN(C(=O)CCc4ccccc4)C3)cc2)c1)C1CC1 (configuration not stated),-5.0,-3.0,-7.5,3.1,-3.6,0.0,.
CN(C)CCN(C(=O)c1ccc(S(=O)(=O)N2CCc3ccccc32)cc1)c1nc2ccc(F)cc2s1,1.4,-11.0,-25.9,25.1,50.0*,3.7,1.1
CCNC(=S)Nc1cc(-c2ccc(Cl)cc2)[nH]n1,2.7,-9.9,-16.5,-0.2,43.6*,3.0,28.6*
COc1cccc(C2CC(c3ccc(C)cc3)=NN2C(=O)c2ccccc2F)c1OC (configuration not stated),-6.5,16.8,-31.0,1.6,-1.7,2.5,.
CCC(=O)c1ccc(OCC(=O)O)cc1,-1.6,5.4,5.3,0.0,-0.1,0.6,.
COc1ccc2nc(C)cc(SCC(=O)N/N=C/c3ccc(O)cc3O)c2c1,-1.5,1.6,-3.6,23.0,17.3,-3.5,.
N#CC1C(=O)c2ccccc2C1c1ccccc1 (configuration not stated),7.6,15.4,-1.5,8.4,45.3*,-1.8,14.0
